In ChEMBL document CHEMBL1139544, “Potent, orally active corticotropin-releasing factor receptor-1 antagonists containing a tricyclic pyrrolopyridine or pyrazolopyridine core” (J Med Chem, 2005):
pKi: −log10 of the molar value. Blank lines part the entries; values can stand above or below the molecule they belong to.

Experiments:
[1] = target: T1, Corticotropin-releasing factor receptor 1 (Homo sapiens, UniProt P34998); assay: Inhibition of [125I]sauvagine binding to corticotropin releasing factor receptor 1 expressed in LtK- cells; Not active (<30% inhibition at 10 uM); format: cell-based
T1 sequence (P34998 whole entry): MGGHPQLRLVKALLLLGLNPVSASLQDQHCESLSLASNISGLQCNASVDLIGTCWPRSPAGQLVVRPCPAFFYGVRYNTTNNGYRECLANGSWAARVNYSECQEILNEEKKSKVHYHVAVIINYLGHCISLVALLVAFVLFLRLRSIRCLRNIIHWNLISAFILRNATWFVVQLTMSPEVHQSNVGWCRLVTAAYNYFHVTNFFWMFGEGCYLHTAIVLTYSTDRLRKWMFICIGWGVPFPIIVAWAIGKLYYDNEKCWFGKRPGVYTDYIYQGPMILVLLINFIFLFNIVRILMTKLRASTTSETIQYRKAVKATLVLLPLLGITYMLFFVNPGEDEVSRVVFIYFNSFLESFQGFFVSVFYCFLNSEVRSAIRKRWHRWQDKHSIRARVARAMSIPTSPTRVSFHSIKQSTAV

[2] = target: T1, Corticotropin-releasing factor receptor 1; assay: Inhibition of [125I]sauvagine binding to corticotropin releasing factor receptor 1 expressed in LtK- cells; format: cell-based
[3] = Half life in rat following administration of 10 mg/kg, p.o. and 10 mg/kg, i.v.; format: ADME, organism-based; conditions: in vivo
Method in brief: (§1)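 Male Sprague Dawley rats were given one compound intravenously via tail vein and by oral gavage (N = 3/time point), dosed in purified water at 2 mL/kg. Terminal blood and brain were taken at set times for composite sampling. Plasma was acetonitrile-precipitated and analysed by LC-MS/MS (LLOQ 5 ng/mL). Parameters came from a noncompartmental model.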

[4] = Bioavailability in rat (dose 10 mg/kg p.o. and 10 mg/kg, i.v.); format: ADME, organism-based; conditions: in vivo, po; method in brief: as §1
[5] = Total body clearance in rat following administration of 10 mg/kg, p.o. and 10 mg/kg, i.v.; format: ADME, organism-based; conditions: in vivo, iv; method in brief: as §1
[6] = target: Corticotropin releasing factor receptor (Rattus norvegicus, UniProt P47866+P35353); assay: Inhibition of corticotropin releasing factor stimulated adrenocorticotropic hormone release from rat pituitary cells; format: functional, cell-based; conditions: pituitary gland cell
Method in brief: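 Pituitaries from 7-week-old female Sprague Dawley rats were digested with collagenase and plated at 40 000 cells/well in 3% FCS/BBM-T for 2-3 days. Compound (1 pM–1 µM) was added with 0.5 nM r/hCRF for 4 h at 37 °C. ACTH in the medium was measured by RIA, and IC50 was obtained by nonlinear curve fitting.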

[7] = Volume of distribution in rat following administration of 10 mg/kg, p.o. and 10 mg/kg, i.v.; format: ADME, organism-based; conditions: in vivo, iv; method in brief: as §1
[8] = Half life in rat following administration of 10 mg/kg, p.o. and 10 mg/kg i.v.; format: ADME, organism-based; conditions: in vivo; method in brief: as §1
[9] = Total body clearance in rat following administration of 10 mg/kg, p.o. and 10 mg/kg i.v.; format: ADME, organism-based; conditions: in vivo, iv; method in brief: as §1
[10] = Bioavailability in rat following administration of 10 mg/kg, p.o. and 10 mg/kg i.v.; format: ADME, organism-based; conditions: in vivo, po; method in brief: as §1
[11] = Half life in rat following administration of 10 mg/kg, p.o. and 5 mg/kg, i.v.; format: ADME, organism-based; conditions: in vivo; method in brief: as §1
[12] = Volume of distribution in rat following administration of 10 mg/kg, p.o. and 5 mg/kg, i.v.; format: ADME, organism-based; conditions: in vivo, iv; method in brief: as §1
[13] = Bioavailability in rat following administration of 10 mg/kg, p.o. and 5 mg/kg, i.v.; format: ADME, organism-based; conditions: in vivo, po; method in brief: as §1
[14] = Total body clearance in rat following administration of 10 mg/kg, p.o. and 5 mg/kg, i.v.; format: ADME, organism-based; conditions: in vivo, iv; method in brief: as §1
[15] = Volume of distribution in rat following administration of 2 mg/kg, p.o. and 1 mg/kg, i.v.; format: ADME, organism-based; conditions: in vivo, iv
Method in brief: (§2)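 Cassette study in male Sprague Dawley rats: five compounds were co-administered at 2 mg/kg po (gavage) and by tail-vein iv (N = 3/time point), in purified water at 2 mL/kg. Composite terminal plasma sampling was used. Plasma was acetonitrile-precipitated for LC-MS/MS (LLOQ 5 ng/mL). Parameters came from a noncompartmental model.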

[16] = Bioavailability in rat (dose 2 mg/kg p.o. and 1 mg/kg, i.v.); format: ADME, organism-based; conditions: in vivo, po; method in brief: as §2
[17] = Half life in rat following administration of 2 mg/kg, p.o. and 1 mg/kg, i.v.; format: ADME, organism-based; conditions: in vivo; method in brief: as §2
[18] = Total body clearance in rat following administration of 2 mg/kg, p.o. and 1 mg/kg, i.v.; format: ADME, organism-based; conditions: in vivo, iv; method in brief: as §2

Compound: CCCC(CCC)N1CCc2c3c1cc(C)nc3nn2-c1ccc(Cl)cc1Cl
- Ki [1]: Not Active

Compound: CCCC(CCC)N1CCc2cn(Cc3ccc(Cl)cc3C)c3nc(C)cc1c23
- pKi [2]: 5.72

Compound: CCC(COC)N1CCc2cn(-c3ccc(Cl)cc3C#N)c3nc(C)cc1c23 (stereo unspecified)
- pKi [2]: 7.40

Compound: COCC(COC)N1CCc2cn(-c3ccc(Cl)cc3C#N)c3nc(C)cc1c23
- pKi [2]: 6.92

Compound: CCCC(CCC)N1CCc2cn(-c3ccccc3OC)c3nc(C)cc1c23
- pKi [2]: 7.26

Compound: CCC(CC)N1CCc2cn(-c3ccc(Cl)cc3C#N)c3nc(C)cc1c23
- pKi [2]: 7.21

Compound: Cc1cc2c3c(cn(-c4ccc(Cl)cc4C#N)c3n1)CCN2C
- Ki [1]: Not Active

Compound: CCCCN1CCc2cn(-c3ccc(Cl)cc3C#N)c3nc(C)cc1c23
- pKi [2]: 7.31

Compound: CCCC(CCC)N1CCc2cn(-c3cccc(OC)c3)c3nc(C)cc1c23
- pKi [2]: 6.72

The remaining molecules from weak to strong by pKi [2], led by results:

- pKi [2]: 7.52
Compound: CCCC(CCC)N1CCc2cn(-c3ccc(C)cc3)c3nc(C)cc1c23

- Vd [15]: 19 L/kg
- bioavailability [16]: 66%
- half-life [17]: 2.5 h
- clearance [18]: 5.22 L/h/kg
- IC50 [6]: 0.027 µM
- pKi [2]: 7.80
Compound: CCC(COC)N1CCc2cn(-c3c(C)cc(Cl)cc3C)c3nc(C)cc1c23 (stereo unspecified)

- half-life [3]: 5 h
- bioavailability [4]: 74%
- clearance [5]: 9.12 L/h/kg
- IC50 [6]: 0.25 µM
- Vd [7]: 66 L/kg
- pKi [2]: 7.89
Compound: CCCC(CCC)N1CCc2cn(-c3ccc(S(C)(=O)=O)cc3Cl)c3nc(C)cc1c23

- pKi [2]: 7.89
Compound: CCCC(CCC)N1CCc2cn(-c3ccc(Cl)cc3C#N)c3nc(C)cc1c23

- pKi [2]: 8.14
Compound: CCCC(CCC)N1CCc2cn(-c3ccc(C#N)cc3Cl)c3nc(C)cc1c23

- half-life [3]: 5.7 h
- bioavailability [4]: 18%
- clearance [5]: 6.42 L/h/kg
- IC50 [6]: 0.039 µM
- Vd [7]: 53 L/kg
- pKi [2]: 8.19
Compound: CCCC(CCC)N1CCc2cn(-c3ccc(OC)cc3C)c3nc(C)cc1c23

- Vd [15]: 80 L/kg
- bioavailability [16]: 76%
- half-life [17]: 33 h
- clearance [18]: 1.68 L/h/kg
- IC50 [6]: 0.048 µM
- pKi [2]: 8.22
Compound: CCC(CC)N1CCc2cn(-c3ccc(OC(F)(F)F)cc3C)c3nc(C)cc1c23

- half-life [3]: 10 h
- bioavailability [4]: 50%
- clearance [5]: 4.2 L/h/kg
- IC50 [6]: 0.029 µM
- Vd [7]: 62 L/kg
- pKi [2]: 8.27
Compound: CCCC(CCC)N1CCc2cn(-c3ccc(OC)nc3OC)c3nc(C)cc1c23

- pKi [2]: 8.38
Compound: CCCC(CCC)N1CCc2cn(-c3ccc(Cl)cc3Cl)c3nc(C)cc1c23

- half-life [8]: 6.3 h
- clearance [9]: 4.2 L/h/kg
- bioavailability [10]: 24%
- IC50 [6]: 0.014 µM
- Vd [7]: 38 L/kg
- pKi [2]: 8.46
Compound: CCCC(CCC)N1CCc2cn(-c3ccc(C)cc3Cl)c3nc(C)cc1c23

- pKi [2]: 8.51
Compound: CCCCN(CC)c1nc(C)nc2c1c(C)c(C)n2-c1c(C)cc(C)cc1C [ANTALARMIN]

- half-life [11]: 12 h
- Vd [12]: 44 L/kg
- bioavailability [13]: 7%
- clearance [14]: 2.58 L/h/kg
- IC50 [6]: 0.0068 µM
- pKi [2]: 8.54
Compound: CCCC(CCC)N1CCc2nn(-c3ccc(Cl)cc3Cl)c3nc(C)cc1c23
